Data set [1] in a line: Solubility at pH 6.8. Format: physicochemical. The conditions noted are these: buffer.
The nature of data set [2]: Lipophilicity, log P of the compound. The conditions noted are these: octanol/water. Format: physicochemical.
The target in another data set is Cytochrome P450 3A4 (Homo sapiens, UniProt P08684). In words: Inhibition of CYP3A4 in human liver microsome by LC-MS/MS analysis. Format: ADME, microsomes. On the technique in general: Liver microsomes are vesicles of endoplasmic reticulum, rich in cytochrome P450 enzymes.
Sequence of Cytochrome P450 3A4 (P08684 whole entry): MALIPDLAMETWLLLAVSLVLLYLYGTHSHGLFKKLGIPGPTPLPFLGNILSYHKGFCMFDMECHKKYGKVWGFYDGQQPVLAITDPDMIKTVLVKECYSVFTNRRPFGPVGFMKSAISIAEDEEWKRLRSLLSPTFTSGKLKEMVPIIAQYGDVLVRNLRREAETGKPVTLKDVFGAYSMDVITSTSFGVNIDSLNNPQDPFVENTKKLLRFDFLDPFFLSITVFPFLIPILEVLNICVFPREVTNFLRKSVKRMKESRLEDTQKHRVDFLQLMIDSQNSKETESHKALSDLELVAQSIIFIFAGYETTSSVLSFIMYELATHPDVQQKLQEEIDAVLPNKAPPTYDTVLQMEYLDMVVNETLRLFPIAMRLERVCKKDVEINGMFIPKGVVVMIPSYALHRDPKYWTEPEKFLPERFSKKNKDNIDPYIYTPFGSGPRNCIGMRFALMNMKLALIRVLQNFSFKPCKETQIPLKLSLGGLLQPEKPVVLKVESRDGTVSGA
The target of the next data set is Cytochrome P450 2D6 (Homo sapiens, UniProt P10635). Briefly: Inhibition of CYP2D6 in human liver microsome by LC-MS/MS analysis. Format: ADME, microsomes.
Sequence of Cytochrome P450 2D6 (P10635 whole entry): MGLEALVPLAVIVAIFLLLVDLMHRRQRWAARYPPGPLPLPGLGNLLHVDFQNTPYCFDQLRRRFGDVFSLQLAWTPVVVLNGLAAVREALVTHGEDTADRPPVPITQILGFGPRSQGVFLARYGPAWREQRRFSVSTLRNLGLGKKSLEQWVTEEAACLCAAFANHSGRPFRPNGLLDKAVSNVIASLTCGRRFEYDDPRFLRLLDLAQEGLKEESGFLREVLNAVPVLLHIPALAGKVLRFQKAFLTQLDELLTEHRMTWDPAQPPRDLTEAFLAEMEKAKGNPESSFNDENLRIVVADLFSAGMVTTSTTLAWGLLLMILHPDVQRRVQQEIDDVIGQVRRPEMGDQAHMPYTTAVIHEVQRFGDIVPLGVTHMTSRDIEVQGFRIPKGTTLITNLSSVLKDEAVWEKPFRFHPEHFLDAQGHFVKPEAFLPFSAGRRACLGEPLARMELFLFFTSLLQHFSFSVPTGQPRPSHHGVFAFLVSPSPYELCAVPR
Another data set addresses Cytochrome P450 2C9 (Homo sapiens, UniProt P11712). Briefly: Inhibition of CYP2C9 in human liver microsome by LC-MS/MS analysis. Format: ADME, microsomes.
The test system of data set [3] is Plasmodium falciparum. In words: Antimalarial activity against drug-sensitive Plasmodium falciparum NF54 infected in human erythrocytes after 48 hrs by [3H]hypoxanthine assay. Format: functional, organism-based.
For data set [4], the system named is Plasmodium falciparum. In words: Antimalarial activity against chloroquine-resistant Plasmodium falciparum K1 infected in human erythrocytes after 48 hrs by [3H]hypoxanthine assay. It is filed as functional, organism-based.
Data set [5] is described as follows: Clearance in mouse at 5 mg/kg, iv. It is filed as ADME, organism-based. Details: dose 5 mg/kg, route intravenous; call rule not given here. The note with it: in vivo.
Data set [6] has as its target Voltage-gated inwardly rectifying potassium channel KCNH2 (Homo sapiens, UniProt Q12809). Briefly: Binding affinity to human ERG.
Data set [7] in a line: Half life in mouse at 25 mg/kg, po. The note with it: in vivo. It is filed as ADME, organism-based. Details: dose 25 mg/kg, route oral. The method in brief: (§1)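 Mouse pharmacokinetics. Plasma drug concentration was followed over time. Derived values: Cmax, Tmax, AUC extrapolated to infinity, terminal half-life, and oral bioavailability (F) from the oral and iv exposures.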

A short description of data set [8]: AUC (infinity) in mouse at 25 mg/kg, po. It is filed as ADME, organism-based. Set-up: time infinity, dose 25 mg/kg, route oral. The note with it: plasma. The method in brief: as §1
Data set [9] relates to Plasmodium berghei. In words: Antimalarial activity against Plasmodium berghei ANKA infected in NMRI mice (Mus musculus) assessed as host survival time at 30 mg/kg, perorally administered once daily for 3 days (reference value: 6 to 7 days). Format: functional. The conditions noted are these: route oral.
Data set [10] is described as follows: Volume of distribution at steady state in mouse at 5 mg/kg, iv. The conditions noted are these: in vivo, read-out: Vdss.
A short description of data set [11]: Cmax in mouse at 25 mg/kg, po. Format: ADME, organism-based. Details: dose 25 mg/kg, route oral. The conditions noted are these: in vivo. The method in brief:
as §1

For data set [12], the system named is Plasmodium berghei. In words: Antimalarial activity against Plasmodium berghei ANKA infected in NMRI mice (Mus musculus) assessed as host survival time at 30 mg/kg, perorally administered as single dose (reference value: 6 to 7 days). It is filed as functional. The note with it: route oral.
Data set [13] in a line: Clearance in mouse at 5 mg/kg, iv. The note with it: in vivo.
The subject of the next data set is Mus musculus. In words: Oral bioavailability in mouse at 25 mg/kg. It is filed as ADME, organism-based. The note with it: in vivo. The method in brief:
as §1

Data set [14] has as its system Plasmodium berghei. In words: Antimalarial activity against Plasmodium berghei ANKA infected in NMRI mice (Mus musculus) assessed as host survival time at 100 mg/kg, perorally administered as single dose (reference value: 6 to 7 days). It is filed as functional. The conditions noted are these: route oral.
The test system of data set [15] is Plasmodium berghei. Briefly: Antimalarial activity against Plasmodium berghei ANKA infected in NMRI mice (Mus musculus) assessed as host survival time at 10 mg/kg, perorally administered once daily for 3 days (reference value: 6 to 7 days). Format: functional. The conditions noted are these: route oral.
The nature of data set [16]: Half life in mouse at 5 mg/kg, iv. The note with it: in vivo.
Data set [17] in a line: Tmax in mouse at 25 mg/kg, po. Format: ADME, organism-based. Details: dose 25 mg/kg, route oral. The conditions noted are these: in vivo. In outline:
as §1

Data set [18] deals with Plasmodium berghei. In words: Antimalarial activity against Plasmodium berghei ANKA infected in NMRI mice (Mus musculus) assessed as reduction in parasitaemia at 30 mg/kg, perorally administered once daily for 3 days. Details: scale not given: the % may be the effect or the level left. It is filed as functional. The conditions noted are these: route oral. The method in brief:
(§2)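 P. berghei-infected mice, 5 per group, given compound orally in 10% ethanol, 30% PEG400, 6% vitamin E TPGS, as a single dose or daily for three days. Parasitemia is measured on day three and reported as percent reduction (activity).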

The test system of data set [19] is Plasmodium berghei. Briefly: Antimalarial activity against Plasmodium berghei ANKA infected in NMRI mice (Mus musculus) assessed as reduction in parasitaemia at 10 mg/kg, perorally administered once daily for 3 days. It is filed as functional. Details: scale not given: the % may be the effect or the level left. The conditions noted are these: route oral. In outline: as §2

Data set [20] relates to Plasmodium berghei. Briefly: Antimalarial activity against Plasmodium berghei ANKA infected in NMRI mice (Mus musculus) assessed as reduction in parasitaemia at 30 mg/kg, perorally administered as single dose. Format: functional. Set-up: scale not given: the % may be the effect or the level left. The note with it: route oral. The method in brief: as §2
The test system of data set [21] is Plasmodium berghei. Briefly: Antimalarial activity against Plasmodium berghei ANKA infected in NMRI mice (Mus musculus) assessed as reduction in parasitaemia at 100 mg/kg, perorally administered as single dose. It is filed as functional. Set-up: scale not given: the % may be the effect or the level left. The conditions noted are these: route oral. The method in brief:
as §2

Molecules are shown by their SMILES. ≈ marks a conversion by molar mass, not a printed value.

Sequence of Cytochrome P450 2C9 (P11712 whole entry): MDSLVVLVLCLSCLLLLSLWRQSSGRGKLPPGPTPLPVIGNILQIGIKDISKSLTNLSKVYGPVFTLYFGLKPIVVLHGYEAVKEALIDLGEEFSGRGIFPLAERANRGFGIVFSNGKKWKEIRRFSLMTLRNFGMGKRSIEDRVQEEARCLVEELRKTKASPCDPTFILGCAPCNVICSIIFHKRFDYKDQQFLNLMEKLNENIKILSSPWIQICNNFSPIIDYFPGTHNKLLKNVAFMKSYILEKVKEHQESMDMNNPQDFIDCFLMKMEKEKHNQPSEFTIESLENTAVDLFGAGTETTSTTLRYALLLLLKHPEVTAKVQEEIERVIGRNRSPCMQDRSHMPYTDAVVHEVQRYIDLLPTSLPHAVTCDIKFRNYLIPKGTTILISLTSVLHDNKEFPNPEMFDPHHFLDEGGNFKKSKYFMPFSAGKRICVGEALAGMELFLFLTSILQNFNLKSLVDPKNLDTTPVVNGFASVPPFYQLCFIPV
Sequence of Voltage-gated inwardly rectifying potassium channel KCNH2 (Q12809 whole entry): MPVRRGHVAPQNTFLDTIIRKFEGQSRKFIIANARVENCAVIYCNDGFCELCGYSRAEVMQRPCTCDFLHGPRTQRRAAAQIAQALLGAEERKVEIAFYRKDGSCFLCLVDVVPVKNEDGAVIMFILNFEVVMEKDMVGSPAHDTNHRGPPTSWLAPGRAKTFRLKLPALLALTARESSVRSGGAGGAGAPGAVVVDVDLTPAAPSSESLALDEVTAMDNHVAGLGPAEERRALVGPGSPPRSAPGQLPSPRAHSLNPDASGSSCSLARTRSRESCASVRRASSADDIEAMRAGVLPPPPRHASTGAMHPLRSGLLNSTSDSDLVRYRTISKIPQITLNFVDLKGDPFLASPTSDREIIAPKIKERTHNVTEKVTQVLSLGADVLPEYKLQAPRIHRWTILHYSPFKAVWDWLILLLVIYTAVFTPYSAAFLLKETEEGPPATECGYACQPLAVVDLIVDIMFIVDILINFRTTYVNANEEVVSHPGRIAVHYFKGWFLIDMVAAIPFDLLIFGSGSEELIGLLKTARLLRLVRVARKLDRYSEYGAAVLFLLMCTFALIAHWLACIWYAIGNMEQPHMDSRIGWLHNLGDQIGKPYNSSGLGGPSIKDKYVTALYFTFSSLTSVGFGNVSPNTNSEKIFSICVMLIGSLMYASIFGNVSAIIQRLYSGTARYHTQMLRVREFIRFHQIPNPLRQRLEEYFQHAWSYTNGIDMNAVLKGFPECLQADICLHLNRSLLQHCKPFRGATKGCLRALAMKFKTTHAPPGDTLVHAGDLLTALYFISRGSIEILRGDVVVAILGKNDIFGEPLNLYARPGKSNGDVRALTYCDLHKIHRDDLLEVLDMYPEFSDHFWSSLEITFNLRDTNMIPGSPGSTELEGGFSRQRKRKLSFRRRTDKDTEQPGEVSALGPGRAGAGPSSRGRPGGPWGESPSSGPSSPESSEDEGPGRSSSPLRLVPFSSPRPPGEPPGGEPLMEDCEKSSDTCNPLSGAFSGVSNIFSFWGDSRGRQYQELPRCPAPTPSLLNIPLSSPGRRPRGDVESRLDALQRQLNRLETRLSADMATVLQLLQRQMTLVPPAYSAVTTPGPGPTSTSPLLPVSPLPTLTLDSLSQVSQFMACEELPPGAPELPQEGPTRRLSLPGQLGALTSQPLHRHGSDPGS

A word on the solubility: it is the dissolved amount per volume that the medium holds. A word on the logP: it is the decadic logarithm of the partition coefficient of the neutral form, usually between octanol and water. `C[C@H]1CCc2c([nH]c3ccccc23)[C@@]2(N1)C(=O)Nc1ccc(Br)cc12` gave a solubility in data set [1] of 79 µg/mL (≈ 199 µM). For the same compound, the lipophilicity (logP) in [2] is listed as 3.9.

The IC50 is the concentration at which inhibition is half-maximal. Take `C[C@H]1Cc2c([nH]c3cc(Cl)c(F)cc23)[C@@]2(N1)C(=O)Nc1ccc(Cl)cc12` [CIPARGAMIN]: the IC50 result is “Not Active” against Cytochrome P450 3A4, “Not Active” on Cytochrome P450 2D6 and 5420 nM against Cytochrome P450 2C9.

With `O=C1Nc2ccc(Cl)cc2C12NCCCc1c2[nH]c2ccccc12` (stereo not given), the IC50 in the data set on Plasmodium falciparum [3] came out at 86 nM; in the data set on Plasmodium falciparum [4], 83 nM.

`C[C@@H]1CCc2c([nH]c3ccccc23)[C@]2(N1)C(=O)Nc1ccc(Br)cc12` yielded an IC50 with Plasmodium falciparum [3] greater than 5000 nM.

A word on the clearance: it is a measure of how efficiently the substance is removed, as volume per time. Turning to `C[C@H]1Cc2c([nH]c3cc(Cl)ccc23)[C@@]2(N1)C(=O)Nc1ccc(Cl)cc12`, the IC50 in the data set with Plasmodium falciparum [3] is 4 nM; on Cytochrome P450 3A4, “Not Active”; against Cytochrome P450 2D6, “Not Active”; against Cytochrome P450 2C9, 4110 nM; in data set [6], greater than 30000 nM. The same compound had a solubility in data set [1] of 8 µg/mL (≈ 21.5 µM). This compound displayed a clearance in data set [5] of 60.1 mL/min/kg. Also, the logP in [2] is 4.8.

In turn, `CC1CCc2c([nH]c3ccccc23)C2(N1)C(=O)Nc1ccc(Br)cc12` (stereo not given) [SPIROAZEPINEINDOLE] showed a half-maximal inhibitory concentration (IC50) in the data set on Plasmodium falciparum [3] of 90 nM.

In the case of `CC1(C)Cc2c([nH]c3ccccc23)C2(N1)C(=O)Nc1ccc(Cl)cc12` (stereo not given), the IC50 was found to be 857 nM in the data set on Plasmodium falciparum [3] and 819 nM in the data set on Plasmodium falciparum [4].

Take `O=C1Nc2ccc(Cl)cc2C12NCCCCc1c2[nH]c2ccccc12` (stereo not given): the IC50 in the data set on Plasmodium falciparum [3] and in the data set with Plasmodium falciparum [4] was greater than 5000 nM throughout.

`C[C@@H]1Cc2c([nH]c3cc(Cl)ccc23)[C@]2(N1)C(=O)Nc1ccc(Cl)cc12`: the IC50 is 116 nM in the data set with Plasmodium falciparum [3], “Not Active” against Cytochrome P450 3A4, “Not Active” on Cytochrome P450 2D6 and greater than 10000 nM against Cytochrome P450 2C9.

In the case of `C[C@@H]1Cc2c([nH]c3cc(Cl)c(F)cc23)[C@]2(N1)C(=O)Nc1ccc(Cl)cc12`, the IC50 in the data set with Plasmodium falciparum [3] is 77 nM; on Cytochrome P450 3A4, “Not Active”; against Cytochrome P450 2D6 it was “Not Active”; against Cytochrome P450 2C9 it was greater than 10000 nM. This compound also registered a clearance in data set [5] of 2.58 mL/min/kg.

`CC1CCc2c([nH]c3ccccc23)C2(N1)C(=O)Nc1ccc(Cl)cc12` (stereo not given): in the data set on Plasmodium falciparum [3], half-maximal inhibition (IC50) was put at 84 nM.

Take `C[C@H]1Cc2c([nH]c3ccc(F)cc23)[C@@]2(N1)C(=O)Nc1ccc(Cl)cc12`: the IC50 in the data set on Plasmodium falciparum [3] is 3 nM; on Cytochrome P450 3A4 it was “Not Active”; against Cytochrome P450 2D6 it was “Not Active”; at Cytochrome P450 2C9, 1720 nM. The solubility in data set [1] is 140 µg/mL (≈ 393 µM). In data set [5], the clearance turned out to be 24 mL/min/kg. In data set [2], this compound showed a logP of 3.6.

As a reminder, the half-life is how long it takes for the measured level to halve. By AUC(0-inf) is commonly meant the area under the concentration-time curve extrapolated to infinity. What is called Cmax is the maximum level reached in the sampled fluid or tissue. One may read the Tmax as the time from dosing to the highest level. On to `C[C@H]1Cc2c([nH]c3cc(F)c(F)cc23)[C@@]2(N1)C(=O)Nc1ccc(Cl)cc12`, for which the values for the half-life in [7] and in [16] were 3.18 h and 2.94 h, respectively. This compound also registered a total exposure AUC(0-inf) in data set [8] of 71.4 µM·h. In addition, the Survival in the data set on Plasmodium berghei [9] came out at 29.4 days; in the data set on Plasmodium berghei [12], 12 days; in the data set on Plasmodium berghei [14], 13 days; in the data set on Plasmodium berghei [15], 17.2 days. Further, the concentration for half-maximal inhibition (IC50) was 0.2 nM in the data set on Plasmodium falciparum [3]; “Not Active” at Cytochrome P450 3A4; “Not Active” at Cytochrome P450 2D6; 7350 nM against Cytochrome P450 2C9; greater than 30000 nM in data set [6]. Besides, in data set [10], the Vd amounted to 1.6 L/kg. Moreover, in data set [1], the solubility is 170 µg/mL (≈ 455 µM). The same compound had a Cmax in data set [11] of 8.32 µM. The clearance in data set [5] and in [13] was 8.53 mL/min/kg throughout. For the same compound, in [2], the logP is 4. This compound registered a F in the data set with Mus musculus of 53%. Besides, the time of peak concentration (Tmax) in data set [17] was 2 h.

On to `C[C@@H]1Cc2c([nH]c3cc(F)c(F)cc23)[C@]2(N1)C(=O)Nc1ccc(Cl)cc12`, for which the half-maximal inhibitory concentration (IC50) is 83 nM in the data set with Plasmodium falciparum [3], “Not Active” at Cytochrome P450 3A4, “Not Active” at Cytochrome P450 2D6 and greater than 10000 nM against Cytochrome P450 2C9. Moreover, the clearance in [5] worked out at 4.14 mL/min/kg.

Consider `C[C@H]1[C@H](OC(=O)CCC(=O)O)O[C@@H]2O[C@@]3(C)CC[C@H]4[C@H](C)CC[C@@H]1[C@@]24OO3` [ARTESUNATE], for which the Survival with Plasmodium berghei [9] was 12.2 days; in the data set on Plasmodium berghei [12] it was 5.8 days; with Plasmodium berghei [14], 7 days; in the data set on Plasmodium berghei [15], 8.1 days. The Activity with Plasmodium berghei [18] was found to be 99%; with Plasmodium berghei [19] it was 96%; with Plasmodium berghei [20], 95.6%; in the data set on Plasmodium berghei [21] it was 98%.

On to `C[C@@H]1Cc2c([nH]c3ccc(F)cc23)[C@]2(N1)C(=O)Nc1ccc(Cl)cc12`, for which the IC50 was 182 nM in the data set with Plasmodium falciparum [3], “Not Active” against Cytochrome P450 3A4, “Not Active” at Cytochrome P450 2D6 and greater than 10000 nM against Cytochrome P450 2C9.

Consider `CCN(CC)CCCC(C)Nc1ccnc2cc(Cl)ccc12` (stereo not given) [CHLOROQUINE], for which the Survival was found to be 14.3 days in the data set with Plasmodium berghei [9], 9 days in the data set with Plasmodium berghei [12], 12.5 days with Plasmodium berghei [14] and 13.6 days in the data set with Plasmodium berghei [15]. Further, the Activity with Plasmodium berghei [18] is listed as 99.8%; in the data set with Plasmodium berghei [19], 99.8%; in the data set with Plasmodium berghei [20], 99.5%; in the data set on Plasmodium berghei [21], 99.6%.

Turning to `O=C1Nc2ccc(Cl)cc2C12NCCc1c2[nH]c2ccccc12` (stereo not given), the half-inhibitory concentration (IC50) in the data set with Plasmodium falciparum [3] was 126 nM; in the data set on Plasmodium falciparum [4], 104 nM.

The record behind these values is ChEMBL document CHEMBL1155453, “Spirotetrahydro beta-carbolines (spiroindolones): a new class of potent and orally efficacious compounds for the treatment of malaria” (J Med Chem, 2010).
